Assay results pooled from the literature.
LCK: Tyrosine-protein kinase Lck (LCK, Homo sapiens, UniProt P06239)

Compound	target	effect on	mode	method	concentration	endpoint	value
CN(C)c1ncc(F)c(-c2cnn3ncccc23)n1	LCK	cell-free assay	–	–	1 µM	remaining signal	76%
Cc1ccc(Nc2nccc(N(C)c3ccc4c(C)n(C)nc4c3)n2)cc1S(N)(=O)=O	LCK	enzyme activity	inhibitor	–	10 µM	inhibition	99%
CN(c1nccc(-c2cnn3ncccc23)n1)C1CC1	LCK	cell-free assay	–	–	1 µM	remaining signal	98%
COc1cc(-c2cn(C3CCc4c(F)cccc4N(CC(F)(F)F)C3=O)nn2)ccc1-n1cnc(C)c1 (stereo not shown)	LCK	cell-free assay	–	competition with immobilised ligand	1 µM	remaining binding	100%
CSc1nc(C)c(-c2ccnc(Nc3ccc(N4CCOCC4)cc3)c2)[nH]1	LCK	enzyme activity	inhibitor	–	10 µM	inhibition	15.8%
CCOc1cc(-c2nncn2C)ccc1Nc1ncc2cc(C)nc(NCC(C)(C)C)c2n1	LCK	enzyme activity	inhibitor	FRET	1 µM	inhibition	< 15%
Cc1ccc(C(=O)NCc2ccsc2)cc1C#Cc1cn(C(C)C)c2ncnc(N)c12	LCK	enzyme activity	inhibitor	–	1 µM	activity vs control	3%
Cc1cn(-c2cc(NC(=O)c3ccc(C)c(Nc4nccc(-c5cccnc5)n4)c3)cc(C(F)(F)F)c2)cn1	LCK	enzyme activity	inhibitor	–	0.5 µM	activity vs control	22.2%
CCS(=O)(=O)c1cc2cc(C[C@@](O)(CC(C)(C)c3ccc(F)cc3C(N)=O)C(F)(F)F)[nH]c2cn1	LCK	cell-free assay	–	competition with immobilised ligand	1 µM	remaining binding	81%
CNC(=O)c1cc2c(Oc3ccc(NC(=O)C4(C(=O)Nc5ccc(F)cc5)CC4)cc3)ccnc2cc1OC	LCK	enzyme activity	inhibitor	radiometric	1 µM	inhibition	99%
Cc1cc(NC(=O)c2cccc3cc(-c4cccc5[nH]nc(N)c45)ccc23)ccc1F	LCK	enzyme activity	inhibitor	–	0.1 µM	activity vs control	90%
O=C(Nc1cccnn1)N1CC(C/C=C/c2cncc(Oc3ccc(C(F)(F)F)cn3)n2)C1	LCK	cell-free assay	–	competition with immobilised ligand	1 µM	remaining binding	100%
CNCc1ccc(-c2cc(-c3nc(-c4ccc(S(=O)(=O)C(C)C)cc4)cnc3N)on2)cc1	LCK	enzyme activity	inhibitor	–	2 µM	inhibition	64%
C[C@@H]1CN(c2cc(-c3nn(C)c4ccc(OC5(C)CC5)cc34)ncn2)C[C@H](C)O1	LCK	cell-free assay	–	competition with immobilised ligand	1 µM	remaining binding	94%
C=CC(=O)Nc1cc(Nc2nccc(Nc3cc(Cl)c(F)cc3C(C)(C)O)n2)c(OC)cc1N1CC[C@@H](N(C)C)C1	Tyrosine-protein kinase Lck, phosphorylated (LCK, Homo sapiens, UniProt P06239)	enzyme activity	inhibitor	–	1 µM	inhibition	5%
C[C@H](NC(=O)c1cnc2n1[C@](C)(Cc1ccc(C#N)cc1)C(=O)N2c1cc(Cl)c(F)c(Cl)c1)C(=O)NC1(c2ccccn2)CC1	LCK	cell-free assay	–	competition with immobilised ligand	1 µM	remaining binding	100%
c1cc(-c2cnn3cc(-c4ccc(OCCN5CCCCC5)cc4)cnc23)ccn1	LCK	enzyme activity	inhibitor	–	0.5 µM	activity vs control	51.8%
COc1cc2ncnc(Nc3ccc(Oc4ccccc4)cc3C)c2cc1OC	LCK	enzyme activity	inhibitor	–	1 µM	inhibition	92%
CNC(=O)c1ccccc1Nc1cc(Nc2ccc(N3CCOCC3)cc2OC)ncc1C(F)(F)F	LCK	enzyme activity	inhibitor	–	1 µM	inhibition	> 50%
Cc1cc(-n2nc(Cc3cc(F)cc(C(F)(F)F)c3)nc2C)ccc1C(N)=O	LCK	cell-free assay	–	competition with immobilised ligand	1 µM	remaining binding	100%
FC(F)(F)Oc1cccc(-c2cnc3ccc(-c4ccncc4)nn23)c1	LCK	enzyme activity	inhibitor	radiometric	5 µM	activity vs control	25%
O=C(O)c1cc(-c2ccc(C3CCNCC3)cc2)c2ccc(-c3ccc(C(F)(F)F)cc3)cc2c1	LCK	cell-free assay	–	competition with immobilised ligand	1 µM	remaining binding	100%
CN(C)C1CCN(CC#Cc2nn(C3CCCC3)c3nc(NCc4ccccc4)ncc23)C1 (stereo not shown)	LCK	enzyme activity	inhibitor	FRET	0.1 µM	inhibition	17%
CN(C)CC#Cc1ccc(OCCCc2sc(N3CCc4cccc(C(=O)Nc5nc6ccccc6s5)c4C3)nc2C(=O)O)c(F)c1	LCK	cell-free assay	–	competition with immobilised ligand	1 µM	remaining binding	100%
CNc1cccc2cc(C(=O)Nc3ccc(C(=O)O)cc3)c(=O)[nH]c12	LCK	enzyme activity	inhibitor	–	10 µM	inhibition	0.91%
